Most compounds without a hit are left out; they make up all but 3.5% or so of the library.
MrgX1 antag = antagonists of human MrgX1 receptor, primary screen, HEK293 cells, Fluo-4 calcium flux. Mas-related G-protein coupled receptor member X1 (Homo sapiens), Q96LB2. BAM8-22 antagonism; stronger effect = lower value. B-score at 10 µM. 310,000 compounds, 1.3% hits. AID 588676, 2011;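 active means calcium-response B-score plate-corrected more than 3 library SD below zero, starting fluorescence within 5 deviations, no agonist response on first addition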;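 further: peak minus trough fluorescence over baseline after final BAM8-22 challenge near maximal dose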
Target sequence (Q96LB2 whole entry, looked up): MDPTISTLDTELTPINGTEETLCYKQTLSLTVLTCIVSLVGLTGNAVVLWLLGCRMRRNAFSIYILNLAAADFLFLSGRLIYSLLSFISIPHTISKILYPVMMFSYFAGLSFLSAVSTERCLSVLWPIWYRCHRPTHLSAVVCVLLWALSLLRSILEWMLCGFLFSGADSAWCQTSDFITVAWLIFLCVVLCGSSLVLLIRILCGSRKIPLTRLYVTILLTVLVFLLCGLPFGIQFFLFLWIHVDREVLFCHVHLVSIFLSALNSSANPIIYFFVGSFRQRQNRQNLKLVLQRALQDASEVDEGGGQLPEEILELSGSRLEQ
MrgX1 PAM = positive allosteric modulators of MrgX1, primary screen, HEK293 cells, Fluo-4 calcium flux; Mas-related G-protein coupled receptor member X1 (Homo sapiens), Q96LB2; B-score at 10 µM; FDSS; stronger effect = higher value; 310,000 compounds, 0.63% hits; AID 588675, 2011;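 active means plate-corrected calcium response at least 3 library SD above typical, normal starting fluorescence, not activating the receptor alone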;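 further: compound read alongside a low EC10 to EC30 dose of BAM8-22 agonist; peak minus trough fluorescence over baseline measured at the second addition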
RGS4 inh = RGS4 inhibitors, primary screen, cell-based, HEK293 M3R inducible RGS4, calcium flux; Regulator of G-protein signaling 4 (Homo sapiens), P49798; Fluo-4 calcium flux; stronger effect = higher value; triggered by carbachol at its EC20; B-score at 10 µM; 310,000 compounds, 0.45% hits; AID 463165, 2010;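 active means B-score, a plate-corrected calcium signal, over three deviations above library mean, with baseline fluorescence within five deviations of library mean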;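 further: RGS4 expression induced by doxycycline in cells with stable M3 receptor; B-score is computed from the integrated fluorescence ratio over baseline after carbachol; higher B-score means a larger calcium signal and so more RGS4 inhibition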
Target sequence (P49798 whole entry, looked up): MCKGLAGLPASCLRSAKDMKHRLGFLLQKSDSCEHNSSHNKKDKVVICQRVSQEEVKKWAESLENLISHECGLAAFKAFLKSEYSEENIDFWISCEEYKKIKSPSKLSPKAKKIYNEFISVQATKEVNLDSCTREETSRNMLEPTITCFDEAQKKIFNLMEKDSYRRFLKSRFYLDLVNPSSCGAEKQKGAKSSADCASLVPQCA
MrgX1 agonist = agonists of human MrgX1 receptor, primary screen, HEK293 cells, Fluo-4 calcium flux. Mas-related G-protein coupled receptor member X1 (Homo sapiens), Q96LB2. Fluo-4 calcium fluorescence, agonist mode; stronger effect = higher value. B-score at 10 µM. 310,000 compounds, 0.44% hits;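 active means calcium response B-score plate-corrected fluorescence ratio at least 3 library SD, with starting fluorescence B-score inside 5 SD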
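Material: HEK293 cells stably expressing human MrgX1 receptor | Quantity: 15,000 cells per well | Times: Cells plated overnight, dye loaded 0.5 h 37 °C, 0.5 h room temperature | Measured by: Kinetic Fluo-4 NW fluorescence of intracellular calcium | Control set: Positive and negative controls per plate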
RGS4 pot = RGS4 potentiators or activators, primary screen, cell-based, HEK293 M3R inducible RGS4, calcium flux | 310,000 compounds, 0.92% hits | B-score at 10 µM | AID 463111, 2010 | carbachol calcium flux Fluo4; stronger effect = lower value;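 active means B-score of the integrated calcium signal more than 4 SD below the library mean, with starting fluorescence not abnormally high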;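 further: negative B-score means reduced calcium response which marks RGS4 activation or potentiation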
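Detection: kinetic calcium fluorescence imaging with Fluo4-AM dye, 2 µM / Material: HEK293 cells with stable M3R and inducible RGS4 / Schedule: recording 10 s baseline at 1 Hz, 100 s post-agonist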
* hit, by the source's call; i = inactive; x = no result shown.

SMILES | MrgX1 antag | MrgX1 PAM | RGS4 inh | MrgX1 agonist | RGS4 pot
COc1ccc(-n2c(C)cc(/C=C3/SC(=S)N(C)C3=O)c2C)cc1 | i | i | i | i | i
CCCCc1cc(=O)oc2cc(OCC(=O)Nc3cccnc3)c(Cl)cc12 | i | i | i | i | i
CCCCCCCC(=O)NNC(=O)c1ccc([N+](=O)[O-])cc1 | i | 7.03* | i | i | i
O=C(NN1CCOCC1)c1ccc(Br)cc1 | i | i | i | i | i
COc1ccc(CC(=O)N(C)CC(=O)Nc2cccc(F)c2)cc1S(=O)(=O)N1CCOCC1 | -5.28* | i | i | i | i
COC(=O)Cn1cc([N+](=O)[O-])nc1C | i | i | i | i | i
COc1ccccc1NS(=O)(=O)c1cc([N+](=O)[O-])ccc1N/N=C/c1sc(N2CCOCC2)nc1-c1ccccc1 | -8.03* | i | i | i | i
CC(C)C[C@@H](NC(=O)C1CCC(CNC(=O)[C@H](Cc2ccccc2)NC(=O)OC(C)(C)C)CC1)C(=O)O (stereo partly specified) | x | x | i | x | i
O=C(Nc1nnc(SCC(=O)N2CCCC2)s1)C1CC(=O)N(c2ccc(F)cc2)C1 (stereo unspecified) | i | i | i | i | i
COc1ccc(C(=O)CN2C(=O)NC3(CCCc4ccccc43)C2=O)cc1 (stereo unspecified) | i | i | i | i | -7.5*
Cc1nc2ccc([N+](=O)[O-])cc2c(=O)n1Cc1ccccc1Br | i | i | i | i | i
O=C1CCCC(O)=C1Sc1ccccc1C(=O)O | i | i | i | i | i
O=C1Nc2ccc(Br)cc2/C1=C/c1ccc(C(=O)O)cc1 | i | i | 8.01* | i | i
Brc1ccc(CNc2ccc3ncccc3c2)cc1 | i | i | i | i | i
CC1(C#CC[N+]2(C)CCCCC2)CCC2C(O1)c1ccccc1OC2(C)C (stereo unspecified) | i | i | i | i | -6.98*
Cc1ccc(-c2csc3ncnc(N4CCN(c5ccccc5O)CC4)c23)cc1 | i | i | i | i | i
CCOc1ccccc1N(CC(=O)N1CCC(C)CC1)S(=O)(=O)c1ccc(C)cc1 | i | i | i | i | i
Cc1cc2c(cc1S(=O)(=O)CCC(=O)N(C)C1CCCCC1)OCC(=O)N2 | i | i | i | i | i
Cn1c(=O)c(Nc2ccc(Cl)cc2)c2c3c(cccc31)C(=O)c1ccccc1-2 | i | i | i | i | -7.01*
CC1CCCN(c2ccc(C(=O)NCc3ccco3)cc2[N+](=O)[O-])C1 (stereo unspecified) | -6.35* | i | i | i | i
COCCn1c(C)cc(C2=NNC(=Nc3ccccc3)SC2)c1C | i | i | i | i | i
COc1ccc(Cc2nc3ccc(C(=O)N4C[C@@H](C)O[C@@H](C)C4)cc3o2)cc1OC | i | i | i | i | i
CCOc1ccc(NC(=O)C2CCN(S(C)(=O)=O)CC2)cc1 | i | i | i | i | i
Cc1ncsc1CCC(=O)N1CCCC(Nc2ccc(C(C)C)cc2)C1 (stereo unspecified) | -6.57* | i | i | i | i
O=c1c2ccccc2[nH]c(=S)n1CCCN1CCN(c2ccccc2)CC1 | i | i | i | i | i
SMILES | MrgX1 antag | MrgX1 PAM | RGS4 inh | MrgX1 agonist | RGS4 pot
CCCCCOc1ccc(N2C(=O)CC(N(O)c3ccccc3)C2=O)cc1 (stereo unspecified) | i | i | i | i | i
CC1=NN(C(=O)c2cccc(Cn3nc(C)c([N+](=O)[O-])c3C)c2)C(O)(C(F)(F)F)C1 (stereo unspecified) | i | i | i | i | i
COc1cccc(/C=N/NC(=O)c2oc3nc(-c4ccccc4)cc(-c4ccco4)c3c2N)c1 | -4.74* | i | i | i | i
CC1CN(C)C(C)CC1OC(=O)C(c1ccccc1)c1ccccc1 (stereo unspecified) | i | i | i | i | -7.23*
c1ccc(-c2ccc(CN3CCN(c4ncccn4)CC3)cc2)cc1 | i | i | i | i | -6.99*
OCC[C@H]1C[C@@H](O)[C@H](O)[C@]2(CCc3ccccc3CO2)O1 | i | i | x | i | x
CCCN(CC1CCCO1)C(=O)c1cc(COc2ccc(F)cc2F)on1 (stereo unspecified) | i | i | i | i | i
O=C(N/N=C/c1cn(-c2ccccc2)nc1-c1cccnc1)c1ccc(F)cc1 | i | i | i | i | i
CC(=O)Nc1ccc(NC(=O)c2ccc(CN3CCc4ccccc4C3)cc2)cc1 | i | i | i | i | i
Cc1ccc(C(CC(=O)c2ccc(Cl)cc2)C(=O)O)cc1 (stereo unspecified) | i | i | i | i | i
Cc1nn2c(-c3cccc(NC(=O)CSc4nc5ccccc5o4)c3)nnc2c2ccccc12 | i | i | i | i | -7.92*
CC(C)c1ccc(/C=C/C(=O)NC(=S)Nc2ccc(CN3CCOCC3)cc2)cc1 | i | i | i | i | -8.79*
O=C(N/N=C/c1cc([N+](=O)[O-])ccc1O)c1cc(-c2ccccc2)nc2ccccc12 | -6.04* | i | i | i | i
Cc1c2cnn(CC(=O)N3CCN(c4ncccn4)CC3)c(=O)c2c(C)n1Cc1ccc(F)cc1 | i | i | i | i | i
CC(=O)Oc1ccc2c(=O)c(/C=N/c3cc(=O)[nH]c(=S)[nH]3)coc2c1 | i | 13.8* | i | i | i
Cc1ccc(C(=O)Nc2ncc([N+](=O)[O-])s2)cc1 | -4.54* | i | i | i | i
O=C(/C=C/c1ccco1)Nc1nc(-c2ccccc2)cs1 | i | i | i | i | i
O=C(NCc1ccncc1)/C(=N/O)c1ccccc1 | -5.74* | i | i | i | i
CC1(C)CC(=O)C([N+](=O)[O-])=C(NCCCC(=O)O)C1 | -5.4* | i | i | i | i
C#CCOCCOCCOCCNc1nc(N2CCN(C(=O)CCCCCCCCCCNC(=O)[C@H]([C@@H](C)CC)n3cc(CCCCCN)nn3)CC2)nc(N2CCN(C(=O)CCCCCCCCCCNC(=O)[C@@H]([C@H](C)CC)n3cc(CCCCCN)nn3)CC2)n1 | i | i | x | 106* | x
CCOC(=O)Cc1csc(NC(=O)c2csc(C)c2)n1 | i | i | i | i | i
CC(C)c1ccc(OCC(=O)NNC(=S)NC(=O)c2ccco2)c(Br)c1 | i | i | i | i | -9.53*
CCOC(=O)CN1C(=O)NC(C)(c2ccc(OC(F)F)cc2)C1=O (stereo unspecified) | i | i | i | i | i
COC(=O)Nc1ccc([N+](=O)[O-])cc1OC | -7.45* | i | i | i | i
CSc1cccc(NC(=O)c2ccc(CN3CCc4ccccc4C3)cc2)c1 | -8.21* | i | i | i | i
